In the library only some 1.5% were active in any assay of this set; here they are far more common.
Rev-erbA mod: modulators of human Rev-erb alpha DNA binding; AID 1259318; Rev-erbα–FITC-DNA binding, fluorescence polarization, 90 min; P20393; 0.79% of 370,000 active; activity, % at 10 µM;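 active means activity above about 14%, limit read from the data; passing the limit was not always enough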
Target sequence (P20393 whole entry, looked up): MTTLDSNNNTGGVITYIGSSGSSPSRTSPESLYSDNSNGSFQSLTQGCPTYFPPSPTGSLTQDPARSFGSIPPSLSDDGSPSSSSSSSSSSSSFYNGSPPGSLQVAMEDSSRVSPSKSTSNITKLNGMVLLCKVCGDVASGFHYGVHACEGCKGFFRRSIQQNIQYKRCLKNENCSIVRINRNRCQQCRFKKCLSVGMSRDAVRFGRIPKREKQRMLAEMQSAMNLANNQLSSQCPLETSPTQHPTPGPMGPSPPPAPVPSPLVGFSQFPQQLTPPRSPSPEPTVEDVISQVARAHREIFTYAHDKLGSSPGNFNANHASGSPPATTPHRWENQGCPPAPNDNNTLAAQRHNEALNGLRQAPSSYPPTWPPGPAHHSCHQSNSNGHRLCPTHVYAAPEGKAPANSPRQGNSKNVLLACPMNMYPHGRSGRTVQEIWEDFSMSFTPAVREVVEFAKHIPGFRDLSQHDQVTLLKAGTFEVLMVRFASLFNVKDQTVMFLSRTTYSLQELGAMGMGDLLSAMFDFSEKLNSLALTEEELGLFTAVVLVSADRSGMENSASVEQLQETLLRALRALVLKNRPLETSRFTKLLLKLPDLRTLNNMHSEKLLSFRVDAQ
NR2E3 ag-1: activates human photoreceptor nuclear receptor NR2E3; AID 2300; GST-NR2E3/biotin-RetCOR TR-FRET, 1536-well; Q9Y5X4; inhibition of corepressor binding, % at 4.78 µM; 0.12% of 320,000 active;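 active means percent inhibition above the cutoff of mean plus 3 SD of all tested compounds, set per screening campaign, cut at about 20% in these data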
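Test system – NR2E3–RetCOR corepressor complex · Quantity – NR2E3 fusion 1.35 nM · Buffer or medium – Tris pH 7.5 · Incubation – Compound–protein incubation for 5 h at 4 °C · Technique – TR-FRET, Eu(K)-anti-GST donor, streptavidin-D2 acceptor, ex 340, em 617/671 nm · Evaluation – percent inhibition of 671/617 nm emission ratio versus biotin and DMSO controls · Plate – 1536-well format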
NR2E3 ag-2: activates human NR2E3 receptor | CHO-S Gal4-NCOR/VP16-NR2E3 two-hybrid, luciferase | inhibition of corepressor binding, % at 3.98 µM | 0.35% of 360,000 active;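 active means inhibition above the mean of all tested compounds plus 3 SD, cut at about 70% in these data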;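 further: higher means lower luciferase signal from less NR2E3 corepressor binding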
PG9 Ab binder: binds the HIV-1 gp120 antibody PG9; TR-FRET gp120-PG9 antibody binding; inhibition, % at 6.7 µM; 0.43% of 360,000 active; AID 624416; in the data active means inhibition above about 8.5%
NR2E3 ag conf: NR2E3 agonism confirmed in two-hybrid assay | shares compounds with NR2E3 ag-2 | CHO-S mammalian two-hybrid NR2E3-NCOR, luciferase luminescence | inhibition, % at 3.98 µM | 51% of 2,300 active;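 active means average inhibition above a cutoff equal to the mean inhibition of all tested compounds plus one SD, cut at about 70% in these data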
VP16 counter: counter-screen for NR2E3 agonists: GAL4-VP16 reporter inhibitors. shares compounds with NR2E3 ag-2. CHO-S GAL4-VP16 luciferase reporter, luminescence. inhibition, % at 3.98 µM. 29% of 2,300 active. AID 624379;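 active means mean inhibition above a cutoff equal to the average over all tested compounds plus one standard deviation, cut at about 70% in these data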;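 further: luciferase from a UAS reporter driven by GAL4-VP16 transactivation; higher means less reporter light so more repression of VP16 activity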
Each line names hits and unclear results; the compound was inactive in the other large screens (follow-up assays come after a bar, where shown).

CCCCCOC(=O)c1[nH]c2c(c1C)C(=O)CC(c1ccco1)C2 (stereo not given)	none (no result: Rev-erbA mod, PG9 Ab binder) | NR2E3 ag conf inactive | VP16 counter inactive
C=CCn1c(C)cc(C(=O)CSc2nc3ccccc3[nH]2)c1C	none | NR2E3 ag conf inactive | VP16 counter inactive
O=C(OCc1cn(Cc2cc(F)cc(F)c2)nn1)N1CCOCC1	none (no result: NR2E3 ag-1, NR2E3 ag-2, PG9 Ab binder)
[O-][n+]1c2c(c3c4non(O)c4ccc31)CCCC2	none | NR2E3 ag conf inactive | VP16 counter inactive
Cc1ccc(C)c(N2CCN(C(=O)c3cc4c(C)nc5ccccc5c4o3)CC2)c1	none
COCCn1c(C)cc(C(=O)CSc2nc3ccccc3c(=O)[nH]2)c1C	none
Cc1ccc(S(=O)(=O)N(C)C)cc1NC(=O)C(C)NC(C)c1cccs1 (stereo not given)	none
CCCNC(=O)Cn1cccc1C(=O)c1ccccc1	NR2E3 ag-2 89 | NR2E3 ag conf inactive | VP16 counter inactive
CCOCCOC(=O)c1[nH]c2c(c1C)C(=O)CC(c1ccccc1)C2 (stereo not given)	none
c1ccc(-c2nc(-n3nc4ccccc4n3)nc3ccccc23)cc1	none
NC(=O)c1ccc(N2CCN(S(=O)(=O)c3ccccc3)CC2)c([N+](=O)[O-])c1	NR2E3 ag-2 74 | NR2E3 ag conf 87 | VP16 counter inactive
O=C(NC(NNc1ccc([N+](=O)[O-])cc1)(C(F)(F)F)C(F)(F)F)c1ccc(Cl)cc1	none | NR2E3 ag conf 80 | VP16 counter 85
Cc1csc2c(N3CCN(C(=O)Nc4ccc(Cl)c(Cl)c4)CC3)ncnc12	NR2E3 ag-2 81 | NR2E3 ag conf 97 | VP16 counter 84
C[C@H]1[C@@H](NC(=O)c2ccc(Cl)cc2)CC[C@@]23CCCN2C(=O)CCC[C@@H]13	none (no result: NR2E3 ag-1, NR2E3 ag-2, PG9 Ab binder)
Cc1nc2sc(C(=O)NCc3ccncc3)c(N)c2c(C)c1Cl	none (no result: NR2E3 ag-1, NR2E3 ag-2, PG9 Ab binder)
CCn1c(COc2ccc(Cl)cc2)nnc1SCC(=O)Nc1ccc(Oc2ccccc2)cc1	none (no result: NR2E3 ag-1, NR2E3 ag-2, PG9 Ab binder)
COC1=CC(=O)c2c(ccc3ncnc(N)c23)C1=O	NR2E3 ag-2 102 (no result: NR2E3 ag-1) | NR2E3 ag conf 101 | VP16 counter 101
COC(=O)C1=C(C)N(Cc2cccc(C(F)(F)F)c2)C(=NCc2ccc3c(c2)OCO3)NC1c1ccc(F)cc1 (stereo not given)	none (no result: NR2E3 ag-1, NR2E3 ag-2)
COc1ccc(S(=O)(=O)Nc2ccc3c(c2)n(C)c(=O)n3C)cc1OC	none
COc1ccc(NC(=O)COc2ccc(Br)cc2)c(OC)c1	none
COc1ccccc1CC(=O)N1CCN(c2cccc(C(F)(F)F)c2)CC1	none | NR2E3 ag conf 94 | VP16 counter 71
Clc1ccccc1C(c1ccccc1)(c1ccccc1)n1ccnc1	none (no result: Rev-erbA mod) | NR2E3 ag conf inactive | VP16 counter inactive
CN1C(=O)CS(=O)c2ccc(C(=O)NCCC3=CCCCC3)cc21 (stereo not given)	none | NR2E3 ag conf inactive | VP16 counter inactive
O=C1CC(C(=O)N(c2ccccc2)C(C(=O)NC2CCCC2)c2ccncc2)CS1 (stereo not given)	none
CCOC(=O)c1sc(NC(=O)c2ccc(=O)[nH]c2)nc1C	none
O=C(NNc1c2ccccc2nc2ccccc12)c1ccc(O)cc1	none
C[C@H]1CCC/C=C/[C@@H]2C[C@H](O)C[C@H]2[C@H](O)[C@H](S(=O)c2ccc(O)cc2)CC(=O)O1 (stereo not given in full)	NR2E3 ag-2 78 (no result: NR2E3 ag-1) | NR2E3 ag conf 91 | VP16 counter inactive
O=c1ccc(-c2ccc(S(=O)(=O)N3CCCCC3)o2)n[nH]1	none
CN(C(=O)COC(=O)c1ccccc1OCc1ccc(Cl)cc1)c1c(N)n(Cc2ccccc2)c(=O)[nH]c1=O	none
COCC(C)n1c(C)cc(C(=O)CSc2nc3ccccc3c(=O)[nH]2)c1C (stereo not given)	none | NR2E3 ag conf inactive | VP16 counter inactive
CCCc1cc(=O)n2[nH]cc(-c3ccc(Cl)cc3)c2n1	NR2E3 ag-2 93 (no result: NR2E3 ag-1) | NR2E3 ag conf 98 | VP16 counter 71
COCCn1c(C)cc(C2=NNC(=Nc3ccccc3F)SC2)c1C	NR2E3 ag-2 88 | NR2E3 ag conf inactive | VP16 counter inactive
Cc1ccc(S(=O)(=O)N(C)C)cc1NC(=O)C(C)N(C)Cc1sccc1C (stereo not given)	none | NR2E3 ag conf inactive | VP16 counter inactive
Cc1ccc2[nH]c3c(c2c1)CCN(C)C3	none
CC1CCCC=CC2CC(OC(=O)CN(C)C)CC2C(O)C=CC(=O)O1 (stereo not given)	none (no result: NR2E3 ag-1) | NR2E3 ag conf 98 | VP16 counter inactive
Cc1ccc(CNc2nc(C)nc3sc4c(c23)CCC4)cc1	none | NR2E3 ag conf inactive | VP16 counter inactive
COc1cnc(-c2ccccn2)nc1NC(C)C	none | NR2E3 ag conf inactive | VP16 counter inactive
COc1cc(OC)c(C(=O)Nc2cc(S(=O)(=O)N3CCOCC3)ccc2N2CCN(C)CC2)cc1OC	none (no result: NR2E3 ag-1)
COc1ccc(S(=O)(=O)/N=C2/C=CC(=O)C(C)=C2C)cc1	none (no result: Rev-erbA mod, PG9 Ab binder)
CCOc1ccc(NC(=O)c2cn(-c3ccc(OCC)cc3)c(=O)c3cc(OC)c(OC)cc23)cc1	none
COc1ccc(-c2nc(-c3ccccn3)ncc2S(C)(=O)=O)cc1	none
COC(=O)C1=C(C)NC(C)=C(C(=O)OC)C1C(=O)OCc1nc2cc(C(=O)OC)ccc2c(=O)[nH]1	none
O=C(Nc1ccc(Oc2ccccc2)cc1)C1CCCN1S(=O)(=O)c1cccc2cccnc12 (stereo not given)	none (no result: NR2E3 ag-1, NR2E3 ag-2, PG9 Ab binder)
CC(=O)Nc1ccc(SCC(=O)NC(=O)c2ccccc2Br)cc1	none
CC(C)C[C@H](NC1(C(=O)NC2CCCCC2)CCN(C(=O)OC(C)(C)C)CC1)C(=O)NCCc1c[nH]c2ccccc12	none (no result: NR2E3 ag-1, NR2E3 ag-2, PG9 Ab binder)
C=CCn1c(C)cc(C(=O)CN2C(=O)c3ccccc3S2(=O)=O)c1C	none (no result: Rev-erbA mod, PG9 Ab binder) | NR2E3 ag conf 76 | VP16 counter inactive
OC(c1cc(-c2ccc(C(F)(F)F)cc2)nc(C(F)(F)F)c1)C1CCCCN1 (stereo not given)	NR2E3 ag-2 92 | NR2E3 ag conf inactive | VP16 counter inactive
CCOc1ccc(C(=O)OCC(=O)NCCCc2ccccc2)cc1	none
Cc1ccc(S(=O)(=O)N2CCN(c3ncnc4sccc34)CC2)cc1C	NR2E3 ag-2 105 (no result: NR2E3 ag-1) | NR2E3 ag conf 91 | VP16 counter 79
CSc1nc2ccc(S(=O)(=O)NC3CCCCC3)cc2s1	none | NR2E3 ag conf inactive | VP16 counter inactive
O=C(NC(=S)N(Cc1ccccc1)Cc1ccccc1)c1ccccc1F	none | NR2E3 ag conf inactive | VP16 counter inactive
Cc1ccc2c(CN(C)Cc3ccc(OC(F)F)cc3)cc(=O)oc2c1C	none | NR2E3 ag conf inactive | VP16 counter inactive
CCc1ccc(-c2cc3c(=O)n(CC(=O)N4CCCCCC4)nc(C)n3n2)cc1	none
Cc1csc2c(N3CCN(C(=O)NC(C)(C)C)CC3)ncnc12	none

Bioassay records from PubChem BioAssay.
